Compounds with a hit are over-represented: about 1.7% of the library has one in this group of screens.
procasp7 counter: counter-screen: procaspase-7 (human) activation; P55210; recombinant procaspase-7, Ac-DEVD-pNA absorbance 405 nm; D23A/D198A/D206A triple mutant, cannot self-cleave; scale: DMSO 0, 5 µM enzyme 100; activation, % at 8.5 µM; 0.093% of 330,000 active;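 active means percent activation above the screen-wide mean plus 3 SD, cut at about 25% in these data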
Target sequence (P55210 whole entry D23A/D198A/D206A): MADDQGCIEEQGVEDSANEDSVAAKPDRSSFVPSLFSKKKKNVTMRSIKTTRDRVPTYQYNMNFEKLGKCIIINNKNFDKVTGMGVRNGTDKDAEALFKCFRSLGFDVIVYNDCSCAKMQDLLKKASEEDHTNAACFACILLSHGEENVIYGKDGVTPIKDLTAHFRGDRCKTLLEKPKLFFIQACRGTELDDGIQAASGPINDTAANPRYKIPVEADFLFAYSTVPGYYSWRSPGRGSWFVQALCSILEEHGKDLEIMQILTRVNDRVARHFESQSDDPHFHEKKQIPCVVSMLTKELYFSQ
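Material: Procaspase-7 triple mutant (PC-7 D3A) | Quantity: 2 µM procaspase-7 mutant as dispensed | Reagent: DEVD-pNA substrate | Times: 1 h preincubation, 2 h reaction | Technique: 405 nm absorbance of p-nitroaniline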
VIM-2 inhibitor: inhibitors of Pseudomonas aeruginosa VIM-2 metallo-beta-lactamase | purified VIM-2, nitrocefin hydrolysis, epi-absorbance fluorescence | inhibition, % at 5.6 µM | 0.89% of 290,000 active | AID 1527;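 active means inhibition above the mean of all tested compounds plus 3 SD, cutoff set per screening run, cut at about 7.5% in these data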;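 further: red hydrolysis product quenches plate fluorescence so inhibitors raise well fluorescence; 0% = enzyme with DMSO and 100% = DMSO without enzyme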
PolyA inh: inhibitors of polyadenylation in S. cerevisiae | S. cerevisiae SKY197-pL101 polyadenylation reporter, beta-gal luminescence; efflux-impaired pdr1/pdr3 knockout yeast; score 100 = 6 SD above DMSO | activity score, % at 12 µM | 0.02% of 300,000 active;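 active means lowest replicate activity score at least 50, where 100 means six control SD above control mean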;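 further: yeast exposed to compound for 9 h at 30 °C; higher score means more reporter readthrough which indicates perturbed polyadenylation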
Neddylation inh: blocks human cullin neddylation; AID 651699; TR-FRET cullin neddylation, biochemical; calls only at 25 µM; 0.58% of 360,000 active; P61081+Q13564; in the data active means inhibition above about 36%
procasp3 activ: activates human procaspase-3; recombinant procaspase-3 D3A, Ac-DEVD-pNA absorbance 405 nm; activation, % at 8.5 µM; 0.11% of 330,000 active;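 active means activation above the mean of all tested compounds plus 3 SD, cut at about 21% in these data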;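 further: 0% = DMSO alone and 100% = DMSO wells spiked with extra 5 µM PC-3 D3A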
Target sequence (P42574 whole entry D9A/D28A/D175A): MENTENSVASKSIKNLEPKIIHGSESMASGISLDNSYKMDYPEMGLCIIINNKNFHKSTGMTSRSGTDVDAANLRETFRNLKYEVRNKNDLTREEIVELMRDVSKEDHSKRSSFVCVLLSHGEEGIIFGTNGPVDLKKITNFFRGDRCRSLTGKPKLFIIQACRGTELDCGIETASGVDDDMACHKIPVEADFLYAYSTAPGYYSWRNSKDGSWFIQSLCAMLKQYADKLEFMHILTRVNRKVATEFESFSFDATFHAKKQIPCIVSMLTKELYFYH
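Test system: Procaspase-3 D3A mutant, all three cleavage aspartates alanine | Dosing: Single dose, 8.5 µM nominal compound, 0.8% DMSO | Schedule: 1 h preincubation, 2 h reaction | Technique: 405 nm absorbance of p-nitroaniline, reads at 0 and 120 min | Repeats: One well per compound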
IMP-1 inhibitor: blocks Pseudomonas aeruginosa IMP-1 metallo-beta-lactamase; purified IMP-1, nitrocefin hydrolysis, epi-absorbance fluorescence; inhibition, % at 5.6 µM; 0.45% of 290,000 active; AID 1556;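 active means inhibition above the mean plus 3 SD of all compounds in the same screening run, cut at about 4.5% in these data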;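 further: 0% = IMP-1 with DMSO and 100% = DMSO wells lacking enzyme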
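Assay system: purified IMP-1; Quantity: IMP-1 0.2 nM before substrate addition; Medium: HEPES buffer pH 7.1 with ZnSO4 and Brij 35; Incubation: 15 min enzyme–compound preincubation, then 25 min nitrocefin reaction, 25 °C; Signal: fluorescence quenching readout, ex 480/em 530 nm; Controls: DMSO with and without IMP-1; Repeats: singlicate testing.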
Neddyl conf: cullin neddylation inhibition, confirmation | shares compounds with Neddylation inh | TR-FRET cullin neddylation biochemical assay | calls only at 25 µM | 13% of 1,800 active; in the data active means inhibition above about 40%;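 further: neddylation substrate is the cullin 1 ring ligase complex with SKP2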
* marks the source's active call; other numbers are inactive results; i = inactive; . = no result shown; + = active, no number.

SMILES	procasp7 counter	VIM-2 inhibitor	PolyA inh	Neddylation inh	procasp3 activ	IMP-1 inhibitor	Neddyl conf
COC(=O)c1ccc(CN(c2ccccn2)S(=O)(=O)c2ccccc2)cc1	4	0	1	+	-11	-2	i
COc1ccc(/C=C/c2ccccc2)cc1[C@H]1[C@H]2C=CC[C@@H](C)[C@@H]2C(=O)N1Cc1ccccc1	5	.	5	+	8	.	i
COC(=O)C1C(O)=C(C=Nc2cccc3ccccc23)C(=O)CC1(C)C (stereo unspecified)	-3	-1	-10	+	11	0	+
CCOC(=O)c1cc(NC(=O)c2ccc(C)cc2)c(=O)oc1-c1ccccc1	-9	-5	-16	i	2	-2	.
Cc1nc2c(C)cccc2c2c1CCN2c1ccccc1F	4	6	8	.	0	-2	.
CN(C)c1ccc(NC(=S)c2ccc3ccccc3n2)cc1	-34	0	-7	i	-35	-2	.
CN(C)CCC(C(=O)c1ccccc1)c1cccnc1 (stereo unspecified)	.	.	.	i	.	.	.
Cc1cc(-c2ccccc2)nc2oc(C(=O)NN)c(N)c12	-6	-2	6	+	-17	-4	+
CCn1nc(C)c(CN2CCC(n3nccc3NC(=O)CCCc3ccccc3)CC2)c1C	2	-1	-4	i	-2	-2	.
N=C(N)c1ccc(/C=C/c2ccc(C(=N)N)cc2O)cc1	-5	4	-20	i	-8	5.7*	.
Cc1c(C)c2ccc(OC(C)C(=O)N3C[C@H]4C[C@@H](C3)c3cccc(=O)n3C4)c(C)c2oc1=O (stereo partly specified)	3	4	-7	+	-3	-2	i
Cc1cccc2c(N)c3c(nc12)CCCC3 (tested in a mixture with another compound)	.	0	.	i	.	-3	.
COc1ccc(C2NC(=O)c3ccccc3O2)c(OC)c1OC (stereo unspecified)	2	1	-27	+	9	-3	i
O=C(Nc1ccccc1)c1cn2ccccc2n1	3	1	2	i	1	-1	.
O=C(N/N=C/c1ccc(F)cc1)c1cc(-c2ccco2)nc2ccccc12	4	1	-18	+	4	-2	.
COc1ccc(-n2nc3c(N4CCC(C(=O)NCc5ccccc5C)CC4)nnc(C)c3c2C)cc1	-3	3	11	i	-3	11*	.
CC1(C)CC(NC(=O)COc2ccccc2Cl)CC(C)(C)N1	5	-4	9	i	6	-5	.
COc1ccc(C(=O)OC(C)CN2CCOCC2)cc1OC (stereo unspecified)	2	-3	-8	+	9	-3	i
CCN(C(=O)c1cc2c(=O)[nH]c3ccc(C)cc3c2s1)c1cccc(C)c1	6	-2	-5	i	2	-4	.
Cc1ccccc1N/N=C/c1ccc(C#N)cc1	-3	1	7	i	0	0	.
Oc1cccc(Nc2ncnc3c2oc2ccccc23)c1	-2	0	-17	+	0	-1	.
COc1cc(/C=C/C(=O)OCC(=O)Nc2cc(S(=O)(=O)N3CCCCC3)ccc2C)ccc1O	3	-2	-4	+	-4	-3	i
C[C@@H]1CCC[C@@]2(O[C@@H](CCO)C[C@H](O)[C@H]2O)O1	2	.	2	i	2	.	.
Clc1ccc2[nH]c3c(NCCCN4CCOCC4)ncnc3c2c1	-8	9.9*	8	+	2	2	i
COc1cc(CNc2ccc(N3CCOCC3)c(C(=O)O)c2)ccc1OCC(N)=O	3	-3	7	+	-7	-2	i
SMILES	procasp7 counter	VIM-2 inhibitor	PolyA inh	Neddylation inh	procasp3 activ	IMP-1 inhibitor	Neddyl conf
CN(c1ccc(C(=O)Nc2ccc(S(=O)(=O)N3CCCC3)cc2)cc1)S(C)(=O)=O	2	-3	33	i	-4	-2	.
Nc1nonc1-n1nnc(C(=O)N/N=C/c2ccc3c(c2)OCO3)c1CSc1ccccc1	9	-1	-7	+	-2	-3	i
COc1cc(C(=O)N2CCN(c3cccc(C)c3C)CC2)cc(OC)c1OC	-1	-5	15	i	-2	-4	.
Cc1ccc(S(=O)(=O)Nc2c(NC3CCCCC3)c3ccccc3oc2=O)cc1	2	-3	-36	i	-6	-2	.
COc1ccc(NC(=O)Nc2nc3c(s2)CCCC3)cc1	8	-1	6	i	0	-3	.
Clc1ccc(-c2ccc(-c3nn4c(-c5ccco5)nnc4s3)o2)cc1	-16	-3	-14	+	-4	-5	i
Cc1onc(-c2ccccc2)c1C(=O)Nc1ccc2c(C)cc(=O)oc2c1	6	1	-1	+	3	-3	i
CCC(CC)C(=O)NCc1cccnc1	-7	-2	12	i	-2	-2	.
N=C(N)c1ccc(Cl)cc1	-5	-3	-8	i	10	-1	.
Cc1sc(NC(=O)c2ccco2)c(C(c2ccncc2)N2CCOCC2)c1C (stereo unspecified)	1	-3	-9	i	-1	-2	.
O=C(CN1CCN(Cc2ccccc2)CC1)Nc1cccc(C(F)(F)F)c1	4	0	37	i	3	-2	.
Cc1cc(-n2ccnc2)n2c(nc3ccccc32)c1C#N	5	7.7*	-20	+	-3	3	i
CCC(NC(=O)c1ccccc1O)c1ccccc1 (stereo unspecified)	3	1	6	+	2	-2	i
O=C(Nc1ccc2nc(-c3ccco3)[nH]c2c1)c1cccs1	3	-5	10	+	8	-2	i
CCOC(=O)CN1CCC(c2cc(-c3ccc(Cl)cc3)n[nH]2)CC1	-1	1	-3	i	-7	1	.
Nc1ccc2oc3ccccc3c2c1	8	-2	-1	+	3	-2	i
CN(C)CCNc1ncnc2c1ncn2[C@H]1CN(Cc2ccc3c(c2)OCO3)C[C@@H](CO)O1	.	.	.	i	.	.	.
